How the values were obtained:
[1] = Antiproliferative activity against human MDA-MB-231 cells after 24 hrs by MTS assay; assay type: functional, cell-based; details: MDA-MB-231, 24 h
Outline: (§1)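 Cells were exposed for 24 h to compound diluted 1:10, 1:100, 1:1000 and 1:10,000 from a 4 mg/ml DMSO stock; untreated controls were grown in non-modified medium. MTS was added for 2 h at 37 °C under 5% CO2, and absorbance was read at 490 nm. Viability is expressed as % of untreated control, averaged over three independent assays. EC50 or IC50 values were calculated from the plotted data.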

[2] = Antiproliferative activity against human HeLa cells after 24 hrs by MTS assay; assay type: functional, cell-based; outline: as §1
[3] = Cytotoxicity against human HT-29 cells after 24 hrs by MTS assay; assay type: functional, cell-based; details: HT-29, 24 h; outline: as §1
[4] = Cytotoxicity against human HepG2 cells after 24 hrs by MTS assay; assay type: functional, cell-based; details: HepG2, 24 h; outline: as §1
[5] = Cytotoxicity against human LEP-3 cells after 24 hrs by MTS assay; assay type: toxicity, cell-based; outline: as §1
[6] = test system: HT-29; experiment: Ratio of IC50 for human LEP-3 cells to IC50 for human HT-29 cells
[7] = Photostability of the compound in DMF at 2185 +/- 0.087 10^-5mol/L measured up to 240 mins in presence of UV-light by UV-vis spectrophotometric analysis; details: 4 h
[8] = Photostability of the compound in DMF at 3916 +/- 0.158 10^-5mol/L measured up to 240 mins in presence of UV-light by UV-vis spectrophotometric analysis; details: 4 h
[9] = Photostability of the compound in DMF at 5242 +/- 0.209 10^-5mol/L measured up to 240 mins in presence of UV-light by UV-vis spectrophotometric analysis; details: 4 h
[10] = Photostability of the compound in DMF at 2275 +/- 0.091 10^-5mol/L measured up to 240 mins in presence of UV-light by UV-vis spectrophotometric analysis; details: 4 h
[11] = Photostability of the compound in DMF at 4089 +/- 0.164 10^-5mol/L measured up to 240 mins in presence of UV-light by UV-vis spectrophotometric analysis; details: 4 h
[12] = Antiproliferative activity against human HT-29 cells after 24 hrs by MTS assay; assay type: functional, cell-based; details: HT-29, 24 h; outline: as §1
[13] = Photostability of the compound in DMF assessed as drug degradation at 3128 +/- 0.125 10^-5mol/L measured after 240 mins in presence of UV-light by UV-vis spectrophotometric analysis; assay type: physicochemical; details: DMF solution under UV light; read-out: Drug degradation
[14] = Cytotoxicity against human MDA-MB-231 cells after 24 hrs by MTS assay; assay type: functional, cell-based; details: MDA-MB-231, 24 h; outline: as §1
[15] = Cytotoxicity against human HeLa cells after 24 hrs by MTS assay; assay type: functional, cell-based; outline: as §1
[16] = Antiproliferative activity against human HepG2 cells after 24 hrs by MTS assay; assay type: functional, cell-based; details: HepG2, 24 h; outline: as §1
[17] = Antiproliferative activity against human LEP-3 cells after 24 hrs by MTS assay; assay type: cell-based; details: LEP-3, 24 h; outline: as §1

Structure (SMILES)	EC50 [1] [µM]	EC50 [2] [µM]	IC50 [3] [µM]	IC50 [4] [µM]	IC50 at 24 h [5] [µM]	Ratio IC50 [6]	Stability [7]	Stability [8]	Stability [9]	Stability [10]	Stability [11]	EC50 [12] [µM]	degraded at 4 h [13] [%]	IC50 [14] [µM]	IC50 [15] [µM]	EC50 [16] [µM]	EC50 [17] [µM]
CCNc1nnc(CSc2nc3sc4c(c3c(=O)n2CC)CCCC4)s1	0.001	9.28	0.001	9.8	9.77	100	Stable	Stable	Stable	Stable	Stable						
CCNC(=S)NNC(=O)CSc1nc2sc(C)c(C)c2c(=O)n1CC	8.86	0.43			0.01							0.085	30				
CCNc1nnc(CSc2nc3sc(C(=O)OCC)c(C)c3c(=O)n2CC)s1			9.12	9.51	0.089		Stable	Stable	Stable	Stable	Stable			2.13	0.83		
CCNC(=S)NNC(=O)CSc1nc2sc3c(c2c(=O)n1CC)CCCC3	9.33	7.97					Stable	Stable	Stable	Stable	Stable	1.13				2.72	8.25
CCNC(=S)NNC(=O)CSc1nc2sc(C(=O)OCC)c(C)c2c(=O)n1CC			7.38	8.71	0.8		Stable	Stable	Stable	Stable	Stable			0.000231	8.71		
CCNc1nnc(CSc2nc3sc(C)c(C)c3c(=O)n2CC)s1			3.58	0.99	191		Stable	Stable	Stable	Stable	Stable			9.4	7.42		

From ChEMBL document CHEMBL3872203, “Synthesis, anticancer activity and photostability of novel 3-ethyl-2-mercapto-thieno[2,3-d]pyrimidin-4(3H)-ones” (Eur J Med Chem, 2016)
